Five compounds from ChEMBL document CHEMBL3593182, “Phytochemical Investigation of the Constituents Derived from the Australian Plant Macropidia fuliginosa” (2015) can be followed below.

Activity calls are given as the source filed them. No cut-off for these calls is given here.

Assay [1] has as its system Escherichia coli. In words: Antimicrobial activity against Escherichia coli ATCC 25922 assessed as zone of inhibition at 1724 uM incubated overnight at 37 degC. The assay is classed as functional. To be noted: read-out: IZ. The procedure, abridged: (§1)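 Pure isolates screened against a panel of five bacteria and one fungus, each at a single concentration within 1639–5230 μM. A commercial antibiotic and antifungal agent were tested in parallel as references. Growth inhibition was recorded as the zone of inhibition.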

The subject of assay [2] is Staphylococcus aureus. The assay is described as follows: Antimicrobial activity against methicillin-resistant Staphylococcus aureus 344/2-32 assessed as zone of inhibition at 1724 uM incubated overnight at 37 degC. The class given is functional, organism-based.
In assay [3] the test system is Pseudomonas aeruginosa. In words: Antimicrobial activity against Pseudomonas aeruginosa ATCC 27853 assessed as zone of inhibition at 1724 uM incubated overnight at 37 degC. The assay is classed as functional. To be noted: read-out: IZ. Put shortly: as §1
The test system of assay [4] is Candida albicans. In words: Antimicrobial activity against Candida albicans ATCC 10231 assessed as zone of inhibition at 1724 uM incubated overnight at 37 degC. The assay is classed as functional, organism-based. Put shortly:
as §1

The subject of assay [5] is Streptococcus pyogenes. The assay is described as follows: Antimicrobial activity against Streptococcus pyogenes 345/1 assessed as zone of inhibition at 1724 uM incubated overnight at 37 degC. The assay is classed as functional. To be noted: read-out: IZ. The procedure, abridged:
as §1

The subject of assay [6] is Staphylococcus aureus. The assay is described as follows: Antimicrobial activity against Staphylococcus aureus ATCC 25923 assessed as zone of inhibition at 1724 uM incubated overnight at 37 degC. The assay is classed as functional, organism-based. The procedure, abridged: as §1
The subject of assay [7] is Escherichia coli. In words: Antimicrobial activity against Escherichia coli ATCC 25922 assessed as zone of inhibition at 2762 uM incubated overnight at 37 degC. The assay is classed as functional, organism-based. The procedure, abridged: as §1
Assay [8] deals with Pseudomonas aeruginosa. The assay is described as follows: Antimicrobial activity against Pseudomonas aeruginosa ATCC 27853 assessed as zone of inhibition at 2762 uM incubated overnight at 37 degC. The class given is functional, organism-based. Put shortly: as §1
The subject of assay [9] is Streptococcus pyogenes. In words: Antimicrobial activity against Streptococcus pyogenes 345/1 assessed as zone of inhibition at 2762 uM incubated overnight at 37 degC. The class given is functional. The conditions noted are these: read-out: IZ. Put shortly:
as §1

For assay [10], the system named is Staphylococcus aureus. In words: Antimicrobial activity against methicillin-resistant Staphylococcus aureus 344/2-32 assessed as zone of inhibition at 2762 uM incubated overnight at 37 degC. The assay is classed as functional, organism-based.
Assay [11] deals with Candida albicans. The assay is described as follows: Antimicrobial activity against Candida albicans ATCC 10231 assessed as zone of inhibition at 2762 uM incubated overnight at 37 degC. The assay is classed as functional, organism-based. The procedure, abridged: as §1
The test system of assay [12] is Staphylococcus aureus. The assay is described as follows: Antimicrobial activity against Staphylococcus aureus ATCC 25923 assessed as zone of inhibition at 2762 uM incubated overnight at 37 degC. The assay is classed as functional. The conditions noted are these: read-out: IZ. Put shortly:
as §1

Assay [13] has as its system Pseudomonas aeruginosa. In words: Antimicrobial activity against Pseudomonas aeruginosa ATCC 27853 assessed as zone of inhibition at 3675 uM incubated overnight at 37 degC. The assay is classed as functional, organism-based. The procedure, abridged: as §1
Assay [14] relates to Candida albicans. The assay is described as follows: Antimicrobial activity against Candida albicans ATCC 10231 assessed as zone of inhibition at 3675 uM incubated overnight at 37 degC. The class given is functional, organism-based. Put shortly:
as §1

The test system of assay [15] is Streptococcus pyogenes. The assay is described as follows: Antimicrobial activity against Streptococcus pyogenes 345/1 assessed as zone of inhibition at 3675 uM incubated overnight at 37 degC. The class given is functional, organism-based.
Assay [16] has as its system Escherichia coli. The assay is described as follows: Antimicrobial activity against Escherichia coli ATCC 25922 assessed as zone of inhibition at 3675 uM incubated overnight at 37 degC. The assay is classed as functional, organism-based. The procedure, abridged: as §1
The subject of assay [17] is Staphylococcus aureus. The assay is described as follows: Antimicrobial activity against Staphylococcus aureus ATCC 25923 assessed as zone of inhibition at 3675 uM incubated overnight at 37 degC. The class given is functional, organism-based. Put shortly: as §1
Assay [18] has as its system Staphylococcus aureus. The assay is described as follows: Antimicrobial activity against methicillin-resistant Staphylococcus aureus 344/2-32 assessed as zone of inhibition at 3675 uM incubated overnight at 37 degC. The assay is classed as functional, organism-based.
For assay [19], the system named is Candida albicans. In words: Antimicrobial activity against Candida albicans ATCC 10231 assessed as zone of inhibition at 3905 uM incubated overnight at 37 degC. The class given is functional, organism-based. Put shortly:
as §1

The test system of assay [20] is Staphylococcus aureus. In words: Antimicrobial activity against methicillin-resistant Staphylococcus aureus 344/2-32 assessed as zone of inhibition at 3905 uM incubated overnight at 37 degC. The class given is functional, organism-based.
The test system of assay [21] is Staphylococcus aureus. The assay is described as follows: Antimicrobial activity against Staphylococcus aureus ATCC 25923 assessed as zone of inhibition at 3905 uM incubated overnight at 37 degC. The class given is functional, organism-based. Put shortly: as §1
The test system of assay [22] is Pseudomonas aeruginosa. The assay is described as follows: Antimicrobial activity against Pseudomonas aeruginosa ATCC 27853 assessed as zone of inhibition at 3905 uM incubated overnight at 37 degC. The class given is functional, organism-based. The procedure, abridged: as §1
Assay [23] has as its system Streptococcus pyogenes. In words: Antimicrobial activity against Streptococcus pyogenes 345/1 assessed as zone of inhibition at 3905 uM incubated overnight at 37 degC. The assay is classed as functional. To be noted: read-out: IZ.
The test system of assay [24] is Escherichia coli. The assay is described as follows: Antimicrobial activity against Escherichia coli ATCC 25922 assessed as zone of inhibition at 3905 uM incubated overnight at 37 degC. The assay is classed as functional, organism-based. The procedure, abridged:
as §1

Assay [25] relates to Pseudomonas aeruginosa. The assay is described as follows: Antimicrobial activity against Pseudomonas aeruginosa ATCC 27853 assessed as zone of inhibition at 2211 uM incubated overnight at 37 degC. The assay is classed as functional, organism-based. Put shortly: as §1
The test system of assay [26] is Candida albicans. In words: Antimicrobial activity against Candida albicans ATCC 10231 assessed as zone of inhibition at 2211 uM incubated overnight at 37 degC. The class given is functional, organism-based. Put shortly: as §1
The subject of assay [27] is Staphylococcus aureus. The assay is described as follows: Antimicrobial activity against Staphylococcus aureus ATCC 25923 assessed as zone of inhibition at 2211 uM incubated overnight at 37 degC. The class given is functional. The conditions noted are these: read-out: IZ. Put shortly:
as §1

The test system of assay [28] is Staphylococcus aureus. In words: Antimicrobial activity against methicillin-resistant Staphylococcus aureus 344/2-32 assessed as zone of inhibition at 2211 uM incubated overnight at 37 degC. The assay is classed as functional, organism-based.
For assay [29], the system named is Escherichia coli. The assay is described as follows: Antimicrobial activity against Escherichia coli ATCC 25922 assessed as zone of inhibition at 2211 uM incubated overnight at 37 degC. The class given is functional, organism-based. Put shortly: as §1
For assay [30], the system named is Streptococcus pyogenes. In words: Antimicrobial activity against Streptococcus pyogenes 345/1 assessed as zone of inhibition at 2211 uM incubated overnight at 37 degC. The class given is functional. The conditions noted are these: read-out: IZ. Put shortly:
as §1

For `O=C(/C=C/c1ccc(O)cc1)OC[C@H]1O[C@@H](Oc2cc(O)cc3c2C(=O)CC(c2ccc(O)cc2)O3)[C@H](O)[C@@H](O)[C@@H]1O` (stereo not given in full), the results for the zone of inhibition at 1724 µM in the assay on Escherichia coli [1], with Pseudomonas aeruginosa [3] and with Streptococcus pyogenes [5] were 1 mm, 10 mm and 1 mm, respectively. In addition, the “inhibition zone (IZ)” value with Staphylococcus aureus [2], in the assay on Candida albicans [4] and in the assay on Staphylococcus aureus [6] was “inactive” throughout.
Turning to `O=Cc1cc(O)c2c(-c3cc(O)cc(O)c3)c(-c3ccc(O)cc3)oc2c1`, the “inhibition zone (IZ)” value in the assay with Escherichia coli [7], in the assay on Pseudomonas aeruginosa [8], in the assay on Staphylococcus aureus [10] and with Candida albicans [11] was “inactive” each time. Besides, the zone of inhibition at 2762 µM in the assay with Streptococcus pyogenes [9] and with Staphylococcus aureus [12] was 1 mm throughout.
Consider `O=C1C(O)=Cc2cccc3ccc(-c4ccccc4)c1c23`, for which the “inhibition zone (IZ)” value in the assay on Pseudomonas aeruginosa [13], with Candida albicans [14], in the assay with Streptococcus pyogenes [15], in the assay with Escherichia coli [16], in the assay with Staphylococcus aureus [17] and in the assay on Staphylococcus aureus [18] was “inactive” in each case.
Turning to `O=C1C(c2ccccc2)=Cc2cccc3cccc1c23`, the “inhibition zone (IZ)” value with Candida albicans [19], in the assay on Staphylococcus aureus [20], in the assay with Staphylococcus aureus [21], with Pseudomonas aeruginosa [22] and in the assay on Escherichia coli [24] was “inactive” in each case. The zone of inhibition at 3905 µM with Streptococcus pyogenes [23] amounted to 2 mm.
Consider `Oc1ccc(/C=C/c2cc(O)c3c(-c4cc(O)cc(O)c4)c(-c4ccc(O)cc4)oc3c2)cc1`, for which the “inhibition zone (IZ)” value in the assay with Pseudomonas aeruginosa [25], with Candida albicans [26], with Staphylococcus aureus [28] and in the assay on Escherichia coli [29] was “inactive” in each case. Besides, the zone of inhibition at 2211 µM in the assay with Staphylococcus aureus [27] was found to be 2 mm; with Streptococcus pyogenes [30], 1 mm.
